Experiment: Toxicity liver stage against HepG2, at 10uM
Type: cell-based
Parameters: test concentration 10 uM, cell line HepG2-A16-CD81EGFP
Conditions: human, HepG2-A16-CD81EGFP cells; read-out: INHIBITION
In short: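 Uninfected HepG2-A16-CD81EGFP cells, 3 × 10^3 per well, 1536-well, plated on prespotted compound at 10 μM final, parasite-free screening media added to match infected plates; puromycin 10 μM positive, DMSO 0.5% negative; run in parallel with 48 h PbLuc assay at 37 °C, 5% CO2; viability by CellTiter-Glo luminescence, normalized to controls.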

Structure (SMILES) | cytotoxicity at 10 µM [%]
CN(C)Cc1nc(C(=O)N2CCCC(COc3ccc(F)cc3)C2)cs1 (configuration not stated) | -6.09
O=C(O)[C@@H]1CN(C(=O)c2ccc3nccnc3c2)C[C@H]1c1ccncc1 | -11.3
COc1cccc2c1OCC(C(=O)NCc1ncc3c(n1)CCC3)C2 (configuration not stated) | -8.51
COc1ccc2c(c1)CC(NCCCn1nc(C)nc1C)CC2 (configuration not stated) | -3.27
OCC1(O)CCCN(Cc2ccc(-c3cc[nH]n3)s2)CC1 (configuration not stated) | -141
CC(=O)c1cccc(OCc2cc(C(=O)N3CCCCO3)n[nH]2)c1 | 2.19
CN(C)c1nccnc1N1CC[C@@]2(O)CCNC[C@H]2C1 | 7.12
OC1COCCN(Cc2cccc(N3CCOCC3)c2)C1 (configuration not stated) | -12.6
Cc1cc(N2CCC3(CCC(=O)N(CCCO)C3)CC2)nc(N(C)C)n1 | -0.116
CCc1nc(N2CCC3(CCC(=O)N(Cc4ccncc4)C3)CC2)no1 | 7.1
CCNc1ncc(C(=O)N(C)C(C)c2ccc3c(c2)OCCO3)cn1 (configuration not stated) | -0.75
O=C(O)c1nn(CC2CC2)c2c1CN(S(=O)(=O)c1cccnc1)CC2 | 3.16
CC(C)(C)C(=O)NCCNc1cc(N2CCCC2)ncn1 | -43
Cc1ccc(OCC(C)NS(C)(=O)=O)cc1C (configuration not stated) | 9.98
O=C(O)c1cc(-c2cccs2)nc2c(Br)cnn12 | -9.24
Cc1ccc(=O)n(CC2(O)CCN(Cc3cnc(C)nc3)CC2)n1 | 4.3
CN(Cc1cscn1)C1CCCN(c2cccnn2)C1 (configuration not stated) | -3.69
Cc1cnn(CC2CCCCN2Cc2ncc(C(C)(C)C)o2)c1 (configuration not stated) | -3.44
CC(C)c1nn(C)c(N(C)C)c1CNC(C)c1ccccc1F (configuration not stated) | -2.97

Structure (SMILES) | cytotoxicity at 10 µM [%]
Cc1ccc(CN(Cc2nc3c(cnn3C)c(=O)[nH]2)C2CC2)o1 | -1.92
N#Cc1cccc(C(=O)N2CCC(Nc3cccnn3)CC2)c1 | -5.17
CC1CN(CCc2ccccn2)CCN1c1ccc2nncn2n1 (configuration not stated) | -3.43
Cc1ccc(CN(C)C(=O)CN2CCCC(Cn3cncn3)C2)o1 (configuration not stated) | -24.4
CC(C)c1n[nH]c(C2CN(C(=O)c3ncoc3C(C)C)CCO2)n1 (configuration not stated) | -7.22
CC(C)c1noc(C(C)N2CCN(Cc3cccnc3)CC2)n1 (configuration not stated) | -5.44
Cc1cc(C)n(C2CCCN(C(=O)c3ccc4c(c3)COC4)C2)n1 (configuration not stated) | -6.1
CCc1noc(CN2CCN(CCO)CC2)n1 | -6.13
CCCN(CCC)C(=O)CN(C)C1CCc2ccccc21 (configuration not stated) | -6.63
Cc1nc(C)n(CC2CCCCN2CC(=O)Nc2cc(C)on2)n1 (configuration not stated) | 2.67
CC(C)COCCCNC(=O)NCC(O)c1cccc(F)c1 (configuration not stated) | -3.1
COc1ncccc1CNC(=O)Nc1ccc(N(C)C)nc1 | -4.38
CN1CCC/C1=N\S(=O)(=O)c1ccc(NC(=O)c2ccc(Cl)cc2)cc1 | -0.383
O=C(c1cccc(CNS(=O)(=O)c2ccc(F)cc2)c1)N1CCCC1 | -8.57
CCC(CC)C(=O)NCCc1ccn(-c2ccccc2)n1 | -8.8
CC(Cn1cccn1)NC(=O)NCc1ccoc1 (configuration not stated) | 8.59
CC(C)N(Cc1cccc(Cl)c1)Cc1nc2c(cnn2C)c(=O)[nH]1 | 1.97
O=C(CCc1cscn1)N1CCCC(c2ccn[nH]2)C1 (configuration not stated) | -9.14
Cc1ccc(CNC(=O)NCc2cccnc2N(C)C)s1 | -4.15

Structure (SMILES) | cytotoxicity at 10 µM [%]
CCc1nnc2n1CCN(C(=O)C(C)COCc1ccccc1)C2 (configuration not stated) | -9.46
CC(C)c1nc(C2CCCN2Cc2ccn(C)c(=O)c2)no1 (configuration not stated) | -12.2
CCOc1cc(CNC(=O)N2CCC(Cc3cnn(C)c3)C2)ccn1 (configuration not stated) | -8.29
CC(C)c1ccc(C(O)Cn2c(=O)c(C#N)cn(C3CC3)c2=O)cc1 (configuration not stated) | -11.5
CCc1nc(CN2CCCN(C(=O)C(C)COC)CC2)cs1 (configuration not stated) | -0.884
CN(CCNC(=O)NCc1ccncc1)C1CCCC1 | -2.95
Cc1cc(CN(C)C(=O)c2ccc(F)cc2Br)no1 | 0.864
CCOc1ccccc1C1CCCN1 (configuration not stated) | -14.1
CNC(=O)C1(N2CCC[C@H]2C(=O)NC2CCOCC2)CCOCC1 | 0.705
CNC(=O)CN1CCOCC12CCN(C(=O)c1ccc(C)cc1)CC2 | -87.6
Cn1nnc2c1CCN(Cc1nccs1)C2COCc1ccccc1 (configuration not stated) | -2.01
Cc1ccc(CN2CCO[C@H]3[C@@H](OCc4cccnc4)CC[C@@H]32)o1 | -0.58
Cc1cccc(CN2Cc3ccnn3CC(COCC3CC3)C2)n1 (configuration not stated) | 2.13
c1cc(CN2C[C@@H]3OCCN(CCN4CCCC4)[C@@H]3C2)co1 | 6.13
CCN1CCC(N2CCC(C(=O)N(C)C)CC2)CC1 | 0.486
COCC1CN(C(=O)Cc2ccccn2)Cc2c1cnn2CC1CC1 (configuration not stated) | -69.1
CN(C)CCN1CCO[C@@H]2CN(C(=O)c3cccs3)CC[C@@H]2C1 | 1.34
c1cnc(N2C[C@H]3CC[C@@H](C2)N(Cc2ccsc2)C3)nc1 | 1.2
COCC(=O)NCC1CCC(c2ccnc3ncnn23)CC1 (configuration not stated) | 1.36
